In the library only some 2.3% were active in any assay of this set; here they are far more common.
TROY NFkB inh – TROY signaling inhibition; AID 1347056; 360,000 tested, 0.98% active; inhibition, % at 10 µM; Q293 LMP1-TROYcd NF-kB luciferase reporter, 4 h;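 active = compounds whose plate-normalised and pattern-corrected inhibition of the luciferase reporter signal at the single screening dose is 50% or more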
Xi reactivation – reactivates the inactive X chromosome in mouse fibroblasts | XiGFP mouse fibroblasts, % GFP-positive cells imaging, 3 d; cells co-treated with 5-aza-dC sensitizer; scaled so ellipticine positive control = 100% | activation, % at 7.58 µM | 360,000 tested, 0.055% active | AID 743238;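 active = mean normalized replicate activation at least 10% and every replicate at or above 10%; inconclusive = only one of the two criteria met; inactive = mean below 10% and not all replicates reach 10%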;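 note: 0% = median of on-plate neutral control wells and 100% = ellipticine 6 µM median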
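System: XiGFP fibroblasts, SV40-immortalized. Medium: DMEM plus 5-aza-dC sensitizer. Doses: single point. Timing: 3 d treatment, 15 min room-temperature fixation. Control set: ellipticine 6 µM.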
FN deposition inh – fibronectin deposition inhibition; inhibition, % at 12.6 µM; 350,000 tested, 0.086% active; AH1F fibroblasts, Alexa488-fibronectin deposition fluorescence, overnight;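 active = mean inhibition across replicates of 30% or more, regardless of how many single replicates reach that level; inconclusive = mean under 30% yet at least half of replicates reach 30%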;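 note: positive control wells lacked labelled fibronectin entirely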
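Schedule: 1 h cell adhesion before compound, then overnight fibronectin incubation; test system: AH1F fibroblast monolayer depositing Alexa488-labelled fibronectin into matrix; quantity: 10000 AH1F cells per well; probe or stimulus: fluorescent fibronectin at 24 nM final; signal: fluorescence, ex 485 nm, em 525 nm; evaluation: percent inhibition as loss of matrix-bound fibronectin fluorescence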
TWEAK Fn14 block – inhibitors of TWEAK-Fn14 interaction signaling; TWEAK-stimulated Fn14 reporter cells, luciferase luminescence, 8 h; 360,000 tested, 2% active; inhibition, % at 10 µM; AID 1159606; in the data active = inhibition above about 50%
EWS-Fli inh – inhibitors of EWS/Fli oncoprotein transcriptional activity; inhibition, % at 12.6 µM; A673 NR0B1-luciferase reporter, viability-normalised; 350,000 tested, 0.67% active; AID 651661;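 active = mean inhibition of at least 50% after viability correction, with every replicate also passing that limit; inconclusive = mean reaches 50% but only one of two replicates passes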;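 note: firefly luciferase signal divided by Alamar Blue viability fluorescence both relative to DMSO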
LGR2 antag – Drosophila LGR2 receptor signaling inhibition | HEK293 LGR2, CRE-luciferase, bursicon-stimulated, 4 h | inhibition, % at 9.99 µM | 380,000 tested, 0.35% active;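 active = drop in luminescence signal, shown as inhibition above about 50% in the replicate tests, limit read from the data, passing the limit was not always enough; inconclusive = probably only some replicates passing the limit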;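 note: agonist challenge used bursicon conditioned medium at about half maximal strength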
* = called active by the depositor; ? = inconclusive; . = no result given.

SMILES | TROY NFkB inh | Xi reactivation | FN deposition inh | TWEAK Fn14 block | EWS-Fli inh | LGR2 antag
Cc1ccc(-c2nc(NC(=O)c3nn(C)cc3[N+](=O)[O-])sc2C)cc1 | 27.9 | . | . | 59.0* | 58.3* | 44.3
N#Cc1cccc(-c2ccc([C@H]3[C@@H](CO)N4CCCCN(C(=O)Nc5ccc(F)cc5)C[C@@H]34)cc2)c1 | . | 0.1 | . | . | 14.5 | 9.3
COc1cc(-c2cc(-c3ccccc3)nc(SCC(=O)Nc3nccs3)c2C#N)cc(OC)c1OC | 7.8 | . | . | 6.8 | . | .
COc1ccc(-c2cc3nc4n(c(=O)c3s2)CCC4)cc1 | 62.3* | . | . | 95.0* | ? | 87.0*
Cc1ccnc(NC(=O)/C=C/c2ccccc2Cl)c1 | 37.9 | 0.1 | -0.2 | 64.5* | 28.3 | 25.2
C[C@@H]1CN([C@H](C)CO)C(=O)Cc2cc(NC(=O)CCN3CCOCC3)ccc2O[C@@H]1CN(C)Cc1ccncc1 | . | -1.3 | . | . | . | 9.8
C[C@@H]1CN([C@H](C)CO)C(=O)c2cccc(NS(C)(=O)=O)c2O[C@H]1CN(C)Cc1ccncc1 | . | 0.2 | . | . | 11.4 | 15.9
[O-][n+]1onc2c1CCc1c-2nn(-c2ccccc2Cl)[n+]1[O-] | 5.0 | . | . | 24.8 | 7.4 | 20.8
C[C@@H]1CN([C@H](C)CO)C(=O)c2cc(C3=CCCCC3)cnc2O[C@@H]1CN(C)C(=O)c1ccncc1 | . | -0.9 | . | . | -11.5 | 21.5
COc1cccc2c1C(=O)c1c(O)c3c(c(O)c1C2=O)CC(O)(C(=O)CO)CC3OC1CC(N(C)C)C(O)C(C)O1 (stereo unspecified) | 56.5* | 2.8 | -0.7 | 97.4* | 63.8* | .
O=C(C[C@H]1CC[C@H]2[C@@H](COC[C@@H](O)CN2S(=O)(=O)c2ccc(F)cc2)O1)NCC1CC1 | . | 0.0 | 5.1 | . | 5.1 | 4.0
O=C(c1ccncc1)N(c1ccc2oc3c(c2c1)CCCC3)S(=O)(=O)c1cccc([N+](=O)[O-])c1 | 32.5 | 0.1 | 3.0 | 25.9 | -17.8 | 12.5
O=C(Cc1ccc(Cl)cc1)Nc1ncc([N+](=O)[O-])s1 | 36.7 | 0.5 | -4.4 | -11.1 | -31.2 | -91.3
COC(=O)[C@]1(C)CCC[C@@]2(C)C3CC[C@@]4(C)C[C@]3(CCC21)CC(=O)N4 (stereo partly specified) | 0.9 | 0.0 | 0.4 | -15.4 | -3.0 | 12.0
C[C@@H]1CN([C@@H](C)CO)C(=O)c2cc(-c3ccccc3F)cnc2O[C@@H]1CN(C)C(=O)c1cnccn1 | . | -0.5 | 1.7 | . | -6.3 | 6.7
CCCCCOC(=O)C1=C(C)NC(=O)NC1c1ccc2c(c1)OCO2 (stereo unspecified) | -2.9 | 0.2 | 4.9 | 9.7 | 3.1 | 8.3
C[C@@H]1CCCCO[C@@H](CN(C)S(=O)(=O)c2cn(C)cn2)[C@H](C)CN([C@@H](C)CO)C(=O)c2cc(NS(=O)(=O)c3ccccc3)ccc2O1 | . | -0.1 | -3.9 | . | -20.7 | 1.6
C[C@@H]1CN([C@@H](C)CO)C(=O)Cc2cc(NC(=O)Nc3ccc4c(c3)OCO4)ccc2O[C@@H]1CN(C)S(=O)(=O)c1cccs1 | . | 0.0 | . | . | 3.7 | 10.8
Cc1cc(C)c[n+](CC(=O)c2ccccc2)c1 | 8.1 | 0.0 | -1.9 | 7.3 | 7.0 | 17.9
CCC(C)NC(=O)CC(NS(=O)(=O)c1ccc(Cl)cc1)c1ccco1 (stereo unspecified) | 10.7 | . | . | 59.3* | . | .
Cc1ccccc1-c1nc(-c2ccccn2)no1 | 81.2* | 0.0 | -12.8 | 96.8* | 83.0* | 95.5*
O=C(C[C@@H]1C=C[C@H](NS(=O)(=O)c2ccccc2)[C@H](CO)O1)N1CCN(c2ccccc2)CC1 | . | -0.1 | . | . | -2.5 | -11.6
COc1ccc(Nc2cccc3ccccc23)cc1 | 81.6* | 0.0 | 8.2 | 104.5* | -60.8 | -30.0
Cc1ccc(/C=C/C(=O)N2CCN(S(=O)(=O)c3ccc(C)c(C)c3)CC2)o1 | 3.5 | 0.3 | -8.2 | 23.3 | . | -1.7
COc1ccc(NC(=O)c2cc3c(-c4ccc(OC)c(OC)c4)nn(C)c3s2)cc1OC | -50.5 | . | -19.0 | 58.4* | . | .
COc1ccc2nc(NC(=O)C3CCN(S(=O)(=O)c4cccs4)CC3)sc2c1 | 54.3* | . | . | 55.0* | . | .
Nc1ncccc1OCc1cccc(C(F)(F)F)c1 | -8.5 | 0.0 | -5.2 | -14.5 | -6.2 | -14.7
CCCN(CC)c1ncnc2[nH]ncc12 | 39.6 | 0.2 | . | 66.7* | -8.1 | 17.4
O=C(/C=C/c1ccccc1)Nc1cccc(C(=O)O)c1 | -21.1 | 0.2 | 2.2 | 40.8 | 86.1* | 103.4*
